KLF5 inh: kruppel-like factor 5 inhibition | DLD-1 KLF5 promoter-luciferase reporter, luminescence | inhibition, % at 5 µM | 290,000 compounds, 0.23% hits | AID 1700;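 active = inhibition above a per-plate limit of that plate's mean compound inhibition plus 3 SD, cut at about 60% in these data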;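 note: 0% = DMSO wells and 100% = LY294002 at 200 µM; higher means less KLF5 promoter-driven luciferase light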
Ba/F3 V617F tox: reduce viability of Ba/F3 cells dependent on JAK2V617F | inhibition, % at 5.6 µM | AID 1446 | 220,000 compounds, 1.1% hits | Ba/F3 EpoR-JAK2V617F viability, ATP luminescence;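 active = inhibition above the campaign mean plus 3 SD over all tested compounds, cut at about 24% in these data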;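 note: cytokine-independent growth of Ba/F3 cells driven by EpoR plus mutant JAK2; 0% = DMSO-treated cells and 100% = JAK inhibitor I control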
b-catenin transl: beta-catenin nuclear translocation modulation | HeLa beta-catenin nuclear translocation, immunofluorescence imaging | nuclear translocation activity, % at 5 µM | 190,000 compounds, 0.3% hits | AID 1665;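 active = nuclear translocation activity above 50% at 5 µM, with a well cell count of 50 or more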;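 note: per-cell ratio of nuclear to cytoplasmic median beta-catenin stain intensity; plate controls were DMSO negative control for no effect and GSK-3 inhibitor IX positive control for full effect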
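Test system: human HeLa cell line; Doses: 5 µM primary, 0.02–20 µM confirmation; Incubation: 24 h compound exposure, 37°C; Detection: beta-catenin immunofluorescence imaging with DAPI; Read-out: beta-catenin nuclear/cytoplasmic ratio, % activation.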
BaF3 tox: reduces parental Ba/F3 cell viability, JAK2V617F counter-screen. CellTiter-Glo ATP luminescence. inhibition, % at 5.6 µM. 220,000 compounds, 1.1% hits;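 active = inhibition above a per-campaign cutoff, the mean inhibition of all tested compounds plus 3 SD, cut at about 27% in these data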;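 note: 0% = DMSO wells and 100% = JAK Inhibitor I control wells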
MT stabilizer: microtubule stabilizers in HeLa cells; HeLa tubulin immunostaining HCS, 24 h; share of cells brighter than vehicle mean+2SD; % tubulin-high responders, % at 10 µM; 200,000 compounds, 0.83% hits;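 active = plate Z-score above 3 for both tubulin-high and condensed-nucleus cell shares, with cell loss under 80%, at 10 µM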;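 note: anti alpha tubulin signal scored within the nucleus-defined area of each cell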
IEC-6 cytotox: counter-screen for KLF5 inhibitors: cytotoxicity in IEC-6 cells | IEC-6 cytotoxicity, luminescence viability | AID 1825 | 290,000 compounds, 0.78% hits | inhibition, % at 5 µM; in the data active = inhibition above about 22%;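 note: 0% = plate median of test compound wells and 100% = cytotoxic reference compound wells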
* marks the source's active call; other numbers are inactive results; . = no result given. Compounds with a hit are over-represented: about 2.1% of the library has one in this group of screens.

SMILES	KLF5 inh	Ba/F3 V617F tox	b-catenin transl	BaF3 tox	MT stabilizer	IEC-6 cytotox
Cn1c(NC(=O)C[n+]2cc(-c3ccc(Cl)cc3)n3c2CCC3)cc(=O)n(C)c1=O	-38.3	1.4	-1.2	7.4	2.3	2.9
CCOC(=O)C1CCN(C(=O)CCc2ccc(S(=O)(=O)NCC(C)C)cc2)CC1	-20.0	.	.	.	.	1.7
CC(=O)Nc1ccc(CN2CCc3c([nH]c4ccccc34)C2c2ccccn2)cc1 (configuration not stated)	-11.8	-0.7	1.2	3.0	9.9*	14.2
CCCCc1c(CCC)c(=N)c2ccccc2n1C	-5.3	75.8*	-0.4	68.4*	3.2	0.3
CC1CCC(C(C)C)C(OC(=O)Cn2c(-c3ccc(Cl)cc3)[n+](C)c3ccccc32)C1 (configuration not stated)	-16.8	98.7*	0.1	95.2*	.	8.4
Cc1ccc(CS(=O)Cc2ccc(C(=O)N3CCN(c4ccccn4)CC3)o2)cc1 (configuration not stated)	-25.2	.	.	.	.	-0.7
O=C(O)C1OC(Oc2cc3oc(-c4ccccc4)cc(=O)c3c(O)c2O)C(O)C(O)C1O (configuration not stated)	-38.9	-4.2	.	3.3	3.5	-21.1
Cc1nc2c3cc(F)ccc3n(Cc3ccccc3F)c2s1	-0.4	-5.1	2.1	1.8	26.6*	0.0
c1ccc(-c2nnc3sc(-c4ccncc4)nn23)cc1	-14.1	1.1	.	3.4	3.7	-1.4
CCCNC(=O)C(=O)NCC(c1ccc2c(c1)OCO2)N1CCN(c2ccc(F)cc2)CC1 (configuration not stated)	-51.3	.	.	.	.	1.5
CCOC(=O)N1CCN(C(=O)CS(=O)(=O)c2cn(Cc3cccc(F)c3)c3ccccc23)CC1	-23.8	-1.4	-0.6	-1.0	2.7	-3.6
Cc1ccc(/C=N/NC(=O)C2CC(=O)N(c3ccccc3)C2)s1 (configuration not stated)	11.1	0.2	57.1*	-5.6	8.7	13.3
C=CCn1c(O)c(N=NC(=O)CNC(=O)c2ccco2)c2ccccc21	-13.9	-0.2	-0.8	7.3	12.5*	0.6
COCc1ccc(C(=O)N2CCCC(CCC(=O)NCc3ccccc3F)C2)o1 (configuration not stated)	27.8	1.9	40.9	5.5	23.5*	11.9
Cc1ccc(NC(=O)C[n+]2cc(-c3ccccc3)n3c2CCC3)cc1	0.2	-1.3	-0.4	-2.1	.	-3.9
CCN(c1ccccc1)S(=O)(=O)c1ccc(OC)c(NC(=O)CN(C)C)c1	-13.7	11.9	-0.1	32.8*	3.2	-1.9
CCOc1cc(S(=O)(=O)n2ccnc2)ccc1Br	-22.5	1.6	-0.5	5.3	4.5	1.4
COc1cccc(-c2nn3c(-c4cccc(C)c4)nnc3s2)c1	-6.9	-0.9	0.4	3.2	4.0	1.9
COc1ccc(OC)c(C(=O)Cn2c3[n+](c4ccc(C(F)(F)F)cc42)CCCCC3)c1	-19.3	-1.1	-4.4	2.4	1.7	-1.9
Cn1cc([N+](=O)[O-])c(C(=O)Nc2ccc(Br)cn2)n1	-57.9	4.7	.	6.9	6.9	4.0
COc1ccccc1NC(=O)/C(=N/OCc1ccc(F)cc1)C(C)=O	-4.5	-2.4	0.6	0.8	4.0	-0.5
C=CCNC(=S)N/N=C(\C)c1ccccn1	53.7	98.4*	.	91.2*	3.0	91.4*
O=C(O)c1cc(-c2ccc(Cl)c(Cl)c2)n(-c2ccc(F)cc2)n1	-5.3	.	.	.	.	-8.5
S=C(Nc1cccc(Cl)c1Cl)Nn1cnnc1	-10.9	-2.7	2.6	4.4	3.7	-4.0
Cc1ccccc1Cn1cc(NC(=O)c2nn(C)cc2Cl)cn1	1.0	1.4	3.6	-0.8	3.6	6.9
SMILES	KLF5 inh	Ba/F3 V617F tox	b-catenin transl	BaF3 tox	MT stabilizer	IEC-6 cytotox
COc1cccc(N/C(SC)=C(/C#N)C(N)=O)c1	-1.0	-0.8	-1.4	1.4	21.7*	1.6
COc1ccc2c(c1)C(=O)N(c1ccccc1C)C(=O)C2(C)C	-21.2	-2.7	0.1	3.3	19.0*	-0.9
Cc1cccc(NC(=O)c2cccnc2Oc2ccccc2)c1C(=O)O	-27.8	.	.	.	.	-5.3
Cc1cc(C)c[n+](C(C)C(=O)c2ccc(-c3ccccc3)cc2)c1 (configuration not stated)	-29.8	66.4*	3.1	65.0*	2.5	-2.4
COc1ccc(/C=C(\C#N)C(=O)OCC(=O)Nc2c(C)cccc2C(C)C)cc1	-34.5	-2.8	-1.6	7.6	2.5	1.1
COc1ccc(NC(=O)c2cc(-c3ccccc3OC)on2)cc1	-5.6	3.2	144.6*	6.4	51.1*	8.3
Cc1cc(-n2c(C)cc(C(=O)CSc3ncnc4ccccc34)c2C)no1	-7.0	43.8*	0.6	51.1*	2.5	4.7
CC(=NCCc1c(C)[nH]c2ccc(OC(F)(F)F)cc12)C1=C(O)CC(c2ccccc2)CC1=O (configuration not stated)	-34.9	-4.7	1.6	2.4	13.2*	-4.7
